Screening results (PubChem)
PostGolgi ctrl = growth inhibition of yeast control strain, primary screen, counter-screen for post-Golgi transport modulator project | AID 738, 2007 | efflux-deficient yeast background strain, growth absorbance A615, 16 h | hit rate 5% among 98,000 | inhibition, % at 10 µM
PostGolgi yeast = phenotypic screen on post-Golgi transport, primary screen. post-Golgi transport phenotypic cell assay. inhibition, % at 10 µM. hit rate 0.9% among 98,000;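 further: yeast cells grown in 1536-well plates; yeast grown about 18 h at 30C before absorbance read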
tolC growth inh = growth inhibitors of E. coli tolC mutant, primary screen, strain BW25113 ΔtolC::kan, 384-well; OD615; growth inhibition, % at 10 µM (by protocol); hit rate 2.2% among 65,000; AID 573, 2007;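 active means growth inhibition at or above a cutoff equal to the mean over every tested compound plus 3 SD, cut at about 60% in these data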;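 further: growth measured after 20 h incubation at 37 °C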
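test system = E. coli BW25113 ΔtolC::kan bacteria | medium = LB with kanamycin 50 µg/mL | signal = OD at 615 nm | schedule = 37 °C, 20 h exposure | evaluation = % inhibition of E. coli growth | compound dosing = one dose of 10 µM final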
HePTP inhibitor = inhibitors of human HePTP phosphatase, primary screen, biochemical, absorbance, leukemia target | recombinant HePTP phosphatase activity, OD absorbance | inhibition, % at 20 µM | hit rate 0.64% among 110,000; in the data active means inhibition above about 50%
PLAP activator = PLAP enzyme activators, biochemical, luminescence, HTS; Alkaline phosphatase, placental type (Homo sapiens), P05187; purified PLAP enzyme, luminescent substrate read-out; hits give high values; activation fold at 20 µM; hit rate 1.2% among 96,000; AID 696, 2007; in the data active means activation fold above about 2
Target sequence (P05187 whole entry, looked up): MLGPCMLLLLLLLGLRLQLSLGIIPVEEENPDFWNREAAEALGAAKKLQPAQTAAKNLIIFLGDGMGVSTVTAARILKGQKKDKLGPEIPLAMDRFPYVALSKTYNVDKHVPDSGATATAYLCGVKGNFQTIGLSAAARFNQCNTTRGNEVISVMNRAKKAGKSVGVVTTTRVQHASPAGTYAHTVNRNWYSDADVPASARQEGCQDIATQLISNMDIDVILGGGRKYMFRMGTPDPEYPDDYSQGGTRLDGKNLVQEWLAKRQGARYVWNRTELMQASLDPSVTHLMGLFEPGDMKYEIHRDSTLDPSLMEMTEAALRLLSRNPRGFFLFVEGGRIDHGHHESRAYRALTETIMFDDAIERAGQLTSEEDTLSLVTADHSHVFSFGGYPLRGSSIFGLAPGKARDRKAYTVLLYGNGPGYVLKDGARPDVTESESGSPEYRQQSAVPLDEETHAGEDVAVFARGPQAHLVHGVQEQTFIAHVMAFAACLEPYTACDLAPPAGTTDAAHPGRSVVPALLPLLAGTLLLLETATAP
Ecoli WT expand = growth inhibitors of wild-type E. coli, primary screen, strain BW25113, expanded library, OD600; growth inhibition, % at 100 µM; OD600 absorbance; hit rate 0.15% among 98,000; AID 710, 2007;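 active means growth inhibition above about 50% at one test dose, limit read from the data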;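 further: growth measured after 20 h incubation at 37 °C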
A number is an active result; . = inactive; / = no result given. Sampled rows, rich in hits. Any-hit rate of the full collection: about 5.4%. Unless noted, no stated cut-off is given here; in the data, active means inhibition above about 30%; inactive means the rest.

SMILES	PostGolgi ctrl	PostGolgi yeast	tolC growth inh	HePTP inhibitor	PLAP activator	Ecoli WT expand
COC(=O)c1cccc(Nc2nc3ccccc3nc2C)c1	53	.	.	.	.	.
CCOC(=O)c1[nH]c(C)c(C(=O)NC(C)(C)C)c1C	31.2	.	.	.	.	.
CCC(Cc1ccccc1)NC(=O)CN(C)S(=O)(=O)c1ccc2c(c1)c(=O)n(C)c(=O)n2C (stereo unspecified)	.	.	/	/	.	.
CCn1cc(C2=NCCO2)c2ccccc21	.	.	/	/	.	.
CCOC(=O)c1sc2ncn(C(CC)C(=O)OCC)c(=O)c2c1C (stereo unspecified)	.	.	.	.	.	.
Cc1ccc(C)c(NC(=O)c2cc3ccccc3oc2=O)c1	/	/	/	.	/	/
Cc1cc(C)c2c(CC(=O)N(CCC#N)Cc3cccnc3)coc2c1	.	.	.	.	.	.
O=c1c2[nH]c3ccc(F)cc3c2ncn1CCCN1CCOCC1	.	.	.	.	.	.
O=C(NC12CC3CC(CC(C3)C1)C2)N1CCC(O)CC1	.	.	.	.	.	.
Cc1ccc(/C=C/c2ccc(=O)n(Cc3ccccc3Cl)n2)cc1	42	.	/	/	.	.
COc1cc(N2CCCC2)c(OC)cc1/C=c1/sc2nc3ccccc3n2c1=O	.	.	.	.	.	.
NC(=O)c1c(NC(=O)c2cccs2)sc2c1CCCCCC2	68.1	.	.	.	.	.
COc1ccc(C2CC(c3ccc([N+](=O)[O-])cc3)=NN2C(=O)c2ccccc2)cc1OC (stereo unspecified)	/	/	/	.	/	/
Clc1ccc(Nc2ncnc3ccc(Br)cc23)cc1	33	.	/	/	.	.
COc1ccccc1-c1c(C(F)(F)F)oc2cc(OC(=O)c3ccccc3[N+](=O)[O-])ccc2c1=O	31.0	.	/	/	.	.
COc1cccc2cc(C(=O)N3CCN(C45CC6CC(CC(C6)C4)C5)CC3)c(=O)oc12	.	.	.	.	.	.
COc1ccc(CCNc2cc(N3CCN(C(=O)c4ccccc4F)CC3)ccc2[N+](=O)[O-])cc1OC	.	.	/	.	.	.
CCOC(=O)C1CCN(c2nc(C)nc3c2oc2ccccc23)CC1	36	.	.	.	/	.
CC1CCCCC1N1CCN(Cc2ccncc2)CC1 (stereo unspecified)	/	/	/	.	/	/
CC1=CC(=O)C=C/C1=N\OS(=O)(=O)c1ccccc1	/	/	/	.	/	/
CCc1ccc(C2CC(=O)N3CN(c4ccccc4)CSC3=C2C#N)cc1 (stereo unspecified)	.	.	.	.	.	.
Cc1cc2ncn(C3CC(=O)N(Cc4ccccc4)C3=O)c2cc1C (stereo unspecified)	40	.	.	.	.	.
CC1(C)Cc2c(C#N)c(NCCCO)nc(-c3ccccc3)c2CO1	85	.	.	.	.	.
COc1cccc(-c2nc(NCC3CCCO3)c3ccccc3n2)c1O (stereo unspecified)	43	.	.	.	/	.
Cc1onc(-c2c(Cl)cccc2Cl)c1C(=O)N/N=C(\N)COc1ccc(Cl)cc1	32	.	/	/	.	.
SMILES	PostGolgi ctrl	PostGolgi yeast	tolC growth inh	HePTP inhibitor	PLAP activator	Ecoli WT expand
COc1ccc(N2CCN(C(=O)c3ccc(CS(=O)(=O)c4ccc(OC)cc4)o3)CC2)cc1	.	.	.	.	.	.
CN1CCN(S(=O)(=O)c2cc(Cl)ccc2Br)CC1	/	/	/	.	/	/
CCOC(=O)c1cnc(-n2nc(C)cc2C)nc1NC	.	.	.	.	.	.
Cc1cnnn1-c1ccc(C(=O)CCl)cc1	.	.	/	/	.	98.0
O=C(COc1ccc2c(c1)OCO2)Nc1ccc2c(c1)oc1ccccc12	.	.	.	.	.	.
c1ccc2[nH]c(CSc3ncnc4c3oc3ccccc34)nc2c1	.	.	.	.	.	.
CN1C(=O)CC(Sc2ccccc2C(=O)O)C1=O (stereo unspecified)	.	.	/	/	.	.
CCN(CC)C(=O)CSc1nc(-c2ccc(C)cc2)nc2c1COC(C)(C)C2	36	.	/	/	.	.
Clc1ccc(-c2nnc3sc(Cc4cccs4)nn23)c(Cl)c1	50	.	.	.	.	.
Cc1cccnc1N1C(=O)C2C3c4ccccc4C(c4ccccc43)C2C1=O (stereo unspecified)	/	/	/	.	/	/
Cc1ccc(C)c(S(=O)(=O)Nc2ccc3scnc3c2)c1	49.5	.	.	.	.	.
CCCCN(CCCC)C(=O)CSc1nnc2n(C)c(=O)c3c4c(sc3n12)CCCC4	34	.	.	.	/	.
COC(=O)c1sccc1-c1ccc(C(=O)Nc2cccc(Cl)c2)o1	46	.	/	/	.	.
O=c1ccccn1Cc1ccccc1F	.	.	.	.	.	.
Cc1nn(-c2ccccc2)c2c1C(c1ccncc1)C(C#N)=C(N)O2 (stereo unspecified)	32	.	.	.	.	.
O=C(NCCOC(=O)c1ccncc1)c1ccccc1	.	.	.	.	.	.
CC(C)CC(c1nnnn1CCc1ccccc1)N1CCN(C(=O)c2ccco2)CC1 (stereo unspecified)	30.4	.	.	.	.	.
CCNC(=S)NNC(=O)c1cc(-c2cccc(OCC)c2)nc2ccccc12	.	.	/	/	2.7	.
Cc1cc(/C=C2/NC(=S)NC2=O)c(-c2ccccc2)n1-c1ccccc1	/	/	/	.	/	/
CCc1nc(SCC(=O)N2CCCc3ccccc32)c2oc3ccccc3c2n1	37	.	/	/	.	.
Cc1ccc(S(=O)(=O)N2CCN(C(=O)N(c3ccccc3)c3ccccc3)CC2)cc1	94	.	/	/	.	.
CCC(OC(=O)c1cc2sccc2n1C)C(=O)NCc1ccco1 (stereo unspecified)	99	103	.	.	.	.
Cc1cc(-n2c(C)cc(C(=O)CSc3nnc4sc5ccccc5n34)c2C)no1	.	.	.	.	.	.
COc1ccc(/C=C/C(=O)Nc2ccc(OCc3ccccc3)cc2)cc1	/	/	/	.	/	/
COc1ccccc1NS(=O)(=O)c1cc([N+](=O)[O-])ccc1N/N=C/c1c[nH]c2ccccc12	31	.	/	/	.	.
SMILES	PostGolgi ctrl	PostGolgi yeast	tolC growth inh	HePTP inhibitor	PLAP activator	Ecoli WT expand
Cn1c(=O)c2c(nc(Br)n2C)n(C)c1=O	.	.	.	.	.	.
COc1ccccc1NC(=O)COc1ccc(/C=N/n2cnnc2)cc1OC	.	.	.	.	.	.
O=C1/C(=C\c2ccc(-c3cccc([N+](=O)[O-])c3)o2)SC(=S)N1CCc1ccccc1	/	/	/	.	/	/
O=C(c1cc2ccccc2oc1=O)N(Cc1ccc2c(c1)OCO2)Cc1ccco1	42	.	.	.	.	.
CCOC(=O)c1[nH]cnc1C(=O)Nc1ccccn1	.	.	.	.	.	.
NS(=O)(=O)c1ccc(NCc2cc(Cl)ccc2OCc2ccccc2F)cc1	39	.	/	/	.	.
CC1=NN(c2ccc(F)cc2)C(=O)C1C(c1cccc(O)c1)c1c(C)[nH]n(-c2ccc(F)cc2)c1=O (stereo unspecified)	35	.	/	/	.	.
CC1=C(C(=O)Nc2ccc(C)cc2)C(c2ccc(O)cc2)NC(=S)N1 (stereo unspecified)	/	/	/	.	/	/
O=C(Nc1ccc(NC(=O)c2ccc(Cl)c(S(=O)(=O)N3CCOCC3)c2)cc1)c1ccccc1	/	/	/	.	/	/
CCOC(=O)c1c(C)oc2c1c(C(c1cccnc1)N1CCCCC1)c(O)c1ccccc12 (stereo unspecified)	53	.	/	/	.	.
O=C1NC(Nc2nccs2)(C(F)(F)F)C(=O)N1CCc1ccccc1 (stereo unspecified)	.	.	.	.	2	.
CCOc1ccc(N(CC(=O)Nc2cccc(OC)c2)S(=O)(=O)c2c(C)noc2C)cc1	.	.	70	.	.	.
